ChEMBL document CHEMBL5506039, “Discovery and Optimization of Tambjamines as a Novel Class of Antileishmanial Agents” (J Med Chem, 2024)

Assays:
Leishmania mexicana [1] = test: (§1) Antileishmanial activity against Leishmania mexicana MNYC/BZ/62/M379 amastigotes expressing red-shifted firefly luciferase from integrated ribosomal (28S) RNA locus infected in mouse J774.A1 cells assessed as reduction in parasite survival measured after 96 hrs by luminescence based analysis; assay type: functional, organism-based; conditions: MNYC/BZ/62/M379, J774.A1, 96 h
Method in brief: (§2)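 J774A.1 macrophages infected with stationary-phase luciferase-expressing promastigotes at 10:1 parasites:macrophage, overnight at 37 °C, 5% CO₂. Non-internalized parasites washed off and 1 × 10⁴ cells/well replated in MEM/10% HI-FBS. Compounds in DMSO added as serial 3-fold dilutions (typically 10 μM–1 nM) for 96 h. Luciferase luminescence read; EC50 from log-transformed sigmoidal variable-slope fit. Mean ± SD of ≥2 independent experiments.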

[2] = Cytotoxicity against mouse J774.A1 cells assessed as cell survival at 0.1 uM measured after 96 hrs by SYBR Green II dye based analysis relative to control; assay type: toxicity; conditions: read-out: Survival
Method in brief: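 Uninfected J774A.1 mouse macrophages were plated at 1 × 10⁴ cells/well in DMEM with 10% heat-inactivated FBS and left 3 h at 37 °C to reattach. Compounds were added from DMSO, and analogues were screened at 0.1 μM. After 96 h at 37 °C in 5% CO₂, medium was removed. SYBR Green II (1:1000 in 1% Triton/PBS) was added for 1 h in the dark at room temperature, and fluorescence was read at Ex 485/Em 535 as a DNA-content measure of viability.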

[3] = Metabolic stability in pre-warmed pooled human liver microsomes assessed as half life at 1 uM measured upto 60 mins by LC-MS analysis; assay type: ADME, Microsome
Method in brief: (§3)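 Compound at 1 μM final with 0.5 mg/mL pooled human or mouse liver microsomes, 1.3 mM NADP and 3.3 mM MgCl₂ in 100 mM potassium phosphate, pH 7.4. Reaction started with 1 U/mL G6PD at 37 °C with shaking.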

[4] = Cytotoxicity against mouse J774.A1 cells assessed as reduction in cell survival measured after 96 hrs by SYBR Green II dye based analysis; assay type: toxicity
Method in brief: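 Uninfected J774A.1 macrophages, 1 × 10⁴ cells/well in DMEM/10% HI-FBS, reattached 3 h, then exposed to compounds for 96 h. DNA content read after lysis with SYBR Green II (1:1000 in 1% Triton/PBS), 1 h dark at room temperature, fluorescence Ex 485/Em 535.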

Leishmania mexicana [5] = test: as §1, with “as” for “as reduction in”, “survival at 0.1 uM” for “survival”, “analysis relative to control” for “analysis”; assay type: functional; conditions: MNYC/BZ/62/M379, J774.A1
[6] = Therapeutic index, ratio of EC50 for mouse J774.A1 cells to EC50 for antileishmanial activity against Leishmania mexicana MNYC/BZ/62/M379 amastigotes expressing red-shifted firefly luciferase from integrated ribosomal (28S) RNA locus infected in mouse J774.A1 cells; assay type: toxicity, cell-based; conditions: read-out: TI
[7] = Metabolic stability in pre-warmed pooled mouse liver microsomes assessed as half life at 1 uM measured upto 60 mins by LC-MS analysis; assay type: ADME, Microsome; method in brief: as §3
Leishmania donovani = test: Antileishmanial activity against Leishmania donovani amastigotes expressing red-shifted firefly luciferase from integrated ribosomal (28S) RNA locus infected in mouse J774.A1 cells assessed as reduction in parasite growth measured after 96 hrs by luminescence based analysis; assay type: functional, organism-based; conditions: J774.A1, 96 h; method in brief: as §2

| SMILES | EC50 (Leishmania mexicana [1]) [nM] | viability at 96 h, 0.1 µM [2] [%] | half-life at 1 µM [3] [min] | EC50 at 96 h [4] [nM] | survival at 0.1 µM (Leishmania mexicana [5]) [%] | selectivity ratio [6] | half-life at 1 µM [7] [min] | EC50 (Leishmania donovani) [nM] |
| --- | --- | --- | --- | --- | --- | --- | --- | --- |
| COC1=CC(c2ccc(Cc3ccc(OC)cc3)[nH]2)=N/C1=C\NC1CCCC1.Cl | 23.8 | 86.6 | 11.7 | 717 | 1.4 | 30 |  |  |
| COC1=CC(c2ccc[nH]2)=N/C1=C\Nc1ccc2c(c1)OCCO2.Cl | 32 | 77.3 | > 60 | > 1000 | 9.03 | > 31 | 15.8 |  |
| COC1=CC(c2ccc(Cc3ccc(OC)cc3)[nH]2)=N/C1=C\NC1CCCCCC1.Cl | 16.2 | 84.6 | 25.6 | 959 | -0.11 | 59 |  |  |
| COC1=CC(c2ccc[nH]2)=N/C1=C\Nc1ccc(OC(F)(F)F)cc1.Cl | 72.5 | 89.6 | > 60 | > 1000 | 18.9 | > 14 |  |  |
| CCCCCCCCCCCN/C=C1\N=C(c2ccc[nH]2)C=C1OC | 47.5 | 112 |  | > 1000 | 11.9 | > 21 |  |  |
| COC1=CC(c2ccc[nH]2)=N/C1=C\Nc1cccc(OC(F)(F)F)c1.Cl | 54 | 83.7 | > 60 | 760 | 11.4 | 14 | 15.8 |  |
| COC1=CC(c2ccc(Cc3ccc(OC)cc3)[nH]2)=N/C1=C\NC1CCCCCCC1.Cl | 15.8 | 84.8 | 50.8 | 547 | -0.11 | 35 |  |  |
| CCc1c[nH]c(C2=N/C(=C\NC3CCCCCC3)C(C)=C2C)c1.Cl | 117 | 63.3 | > 60 | 1330 | 23.8 | 11 | 11 |  |
| Cl.FC(F)(F)Oc1ccc(OC2=CC(c3ccc[nH]3)=N/C2=C\NC23CC4CC(CC(C4)C2)C3)cc1 | 41 | 80.7 | > 60 | 353 | 35.7 | 8.6 | > 60 |  |
| Clc1ccc(OC2=CC(c3ccc[nH]3)=N/C2=C\NC2CCCCCC2)cc1 | 63.7 | 100 |  | 367 | 19.8 | 5.8 |  |  |
| COC1=CC(c2ccc[nH]2)=N/C1=C\NC1CCN(Cc2ccccc2)CC1 | 79.5 | 124 |  | 625 | 24.6 | 7.9 |  |  |
| COC1=CC(c2ccc[nH]2)=N/C1=C\N[C@H]1CC[C@H](NC(=O)OC(C)(C)C)CC1 | 87.7 | 51.1 | 8.45 | 2990 | 28.3 | 34 | 9.71 |  |
| CCc1ccc(C2=N/C(=C\NC3CCCCCC3)C(OC)=C2)[nH]1.Cl | 37.1 | 52.5 | > 60 | 512 | 0.3 | 14 |  |  |
| CCCCCCN/C=C1\N=C(c2ccc[nH]2)C=C1Oc1ccc(OC(F)(F)F)cc1 | 303 | 110 |  | 1100 | 46.1 | 3.6 |  |  |
| Cc1ccc(N/C=C2\N=C(c3ccc[nH]3)C3=C2CCCC3)cc1.Cl |  | 95.1 | 42.1 |  | 112 |  |  |  |
| C(/NCC1CCCCCC1)=C1/N=C(c2ccc[nH]2)C2=C1CCCC2.Cl |  | 75 | > 60 |  | 16.1 |  | > 60 |  |
| COC1=CC(c2ccc[nH]2)=N/C1=C\Nc1ccccc1 | 73 | 72.8 |  | 1040 | 14.3 | 14 |  | 226 |

| SMILES | EC50 (Leishmania mexicana [1]) [nM] | viability at 96 h, 0.1 µM [2] [%] | half-life at 1 µM [3] [min] | EC50 at 96 h [4] [nM] | survival at 0.1 µM (Leishmania mexicana [5]) [%] | selectivity ratio [6] | half-life at 1 µM [7] [min] | EC50 (Leishmania donovani) [nM] |
| --- | --- | --- | --- | --- | --- | --- | --- | --- |
| COc1ccc(Oc2ccc(N/C=C3\N=C(c4ccc[nH]4)C4=C3CCCC4)cc2)cc1.Cl |  | 62.5 | > 60 |  | 89.8 |  | > 60 |  |
| COC1=CC(c2ccc(Cc3ccc(OC)cc3)[nH]2)=N/C1=C\NC1CCCCC1.Cl | 22.6 | 84.6 | 19.7 | 946 | 0.01 | 42 |  |  |
| COC1=CC(c2ccc(Cc3ccc(OC)cc3)[nH]2)=N/C1=C\NC12CC3CC(CC(C3)C1)C2.Cl | 11.3 | 59.6 | > 60 | > 1000 | -0.05 | > 88 | > 60 |  |
| COC1=CC(c2ccc(-c3ccc(OC)cc3)[nH]2)=N/C1=C\NC1CCCCCC1.Cl | 18.8 | 77.3 | > 60 | 450 | -0.02 | 24 | > 60 |  |
| COC1=CC(c2ccc[nH]2)=N/C1=C\Nc1ccc(C)cc1.Cl | 41 | 50.8 | 30 | 171 | 5.49 | 4.2 | 28.9 |  |
| COC1=CC(c2ccc[nH]2)=N/C1=C\Nc1ccc(Cl)c(Cl)c1.Cl | 100 | 67.5 | 56.2 | > 1000 | 23.8 | > 10 |  |  |
| COC1=CC(c2ccc[nH]2)=N/C1=C\Nc1ccc(Oc2ccc(OC)cc2)cc1 | 66 | 50.2 | > 60 | > 1000 | 8.65 | > 15 | 30.1 |  |
| FC(F)(F)Oc1ccc(OC2=CC(c3ccc[nH]3)=N/C2=C\NC2CCCCC2)cc1 | 84 | 81.3 |  | 982 | 52.7 | 11.7 |  |  |
| C[C@H]1CC[C@H](N/C=C2\N=C(c3ccc[nH]3)C=C2Oc2ccc(Cl)cc2)CC1 | 72.3 | 80.1 |  | 321 | 27.5 | 4.4 |  |  |
| CC1=C(C)/C(=C/NCC2CCCCCC2)N=C1c1ccc[nH]1 | 91.7 | 53.2 |  | 1600 | 14.2 | 17 |  |  |
| FC(F)(F)Oc1ccc(OC2=CC(c3ccc[nH]3)=N/C2=C\NCC2CCCCCC2)cc1 | 167 | 97.6 |  | 717 | 42.9 | 4.3 |  |  |
| FC(F)(F)Oc1ccc(OC2=CC(c3ccc[nH]3)=N/C2=C\NC2CCCCCC2)cc1 | 155 | 82.8 |  | 642 | 43 | 4.1 |  |  |
| COC1=CC(c2ccc[nH]2)=N/C1=C\NC1CCCCC1 | 40.5 | 88.9 |  | > 1000 | 7.33 | > 25 |  |  |
| Cc1ccc(Oc2ccc(N/C=C3\N=C(c4ccc[nH]4)C4=C3CCCC4)cc2)cc1.Cl |  | 58.2 | > 60 |  | 102 |  | > 60 |  |
| CCCCCCCCCCCCCCCCOP(=O)([O-])OCC[N+](C)(C)C [MILTEFOSINE] | 3460 | 39.2 |  | > 100000 | 0.02 | > 29 |  |  |
| COC1=CC(c2ccc[nH]2)=N/C1=C\Nc1cccc(Cl)c1.Cl | 91.5 | 65.3 | > 60 | 570 | 13.6 | 6.2 |  |  |
